Source: ChEMBL document CHEMBL5252516, “Linker Modification Strategies To Control the Prostate-Specific Membrane Antigen (PSMA)-Targeting and Pharmacokinetic Properties of DOTA-Conjugated PSMA Inhibitors” (J Med Chem, 2016)
pKi: −log10 of the molar value.

Experiments:
[1] = Drug uptake in iv dosed BALB/c athymic nude mouse tumor xenografted with human LNCaP cells treated with 68Ga-labeled compound measured after 1 hr by microPET imaging analysis; type: ADME, organism-based; conditions: in vivo
Summary of the method: (§1)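 Male BALB/c nu/nu mice, 6–8 weeks old, with subcutaneous LNCaP xenografts (6 × 10^6 cells in 50% Matrigel, right trunk) of about 1 cm. Tail-vein injection of 68Ga-labelled compound (~30 MBq, 0.5 nmol) under sevoflurane. Dynamic µPET: 60 min emission scan, then 100–120 min scan. SUVmean for tumor, muscle and kidney at 1 h; tumor/muscle ratio. One animal per compound.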

[2] = Drug uptake in iv dosed BALB/c athymic nude mouse tumor xenografted with human LNCaP cells treated with 68Ga-labeled compound measured upto 120 mins by microPET imaging analysis; type: ADME, organism-based; conditions: in vivo, 2 h; summary of the method: as §1
[3] = Binding affinity to human serum protein after 1 hr by gel filtration method; type: ADME
[4] = Distribution coefficient, logD of the compound at pH 7.4 in n-octanol/0.1 M HEPES by shake flask method; type: physicochemical
Summary of the method: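 Radiolabelled compound shaken to equilibrium in n-octanol / 0.1 M HEPES pH 7.4. Aliquots of both phases gamma-counted and logD calculated from the phase ratio. Mean ± SD.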

[5] = target: T1, Glutamate carboxypeptidase 2 (Homo sapiens, UniProt Q04609); assay: Inhibition of PSMA in human LNCaP cells assessed as cell surface binding per 10^6 cells using 177Lu-labeled compound after 45 mins by gamma counting analysis; type: cell-based
Summary of the method: (§2)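 LNCaP cells (10^5/well) seeded on poly-L-lysine 24 h before. Incubated 45 min at 37 °C with 32 nM 177Lu-labelled compound (25 GBq/µmol) in Opti-MEM, with or without 500 µM 2-PMPA as blocker. Four ice-cold PBS washes, surface fraction stripped with 50 mM glycine pH 2.8, internalized fraction released by 0.3 M NaOH lysis. Both fractions gamma-counted, specific values given as %IA/10^6 cells. Triplicate.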
Target sequence in this assay (Q04609 whole entry, looked up): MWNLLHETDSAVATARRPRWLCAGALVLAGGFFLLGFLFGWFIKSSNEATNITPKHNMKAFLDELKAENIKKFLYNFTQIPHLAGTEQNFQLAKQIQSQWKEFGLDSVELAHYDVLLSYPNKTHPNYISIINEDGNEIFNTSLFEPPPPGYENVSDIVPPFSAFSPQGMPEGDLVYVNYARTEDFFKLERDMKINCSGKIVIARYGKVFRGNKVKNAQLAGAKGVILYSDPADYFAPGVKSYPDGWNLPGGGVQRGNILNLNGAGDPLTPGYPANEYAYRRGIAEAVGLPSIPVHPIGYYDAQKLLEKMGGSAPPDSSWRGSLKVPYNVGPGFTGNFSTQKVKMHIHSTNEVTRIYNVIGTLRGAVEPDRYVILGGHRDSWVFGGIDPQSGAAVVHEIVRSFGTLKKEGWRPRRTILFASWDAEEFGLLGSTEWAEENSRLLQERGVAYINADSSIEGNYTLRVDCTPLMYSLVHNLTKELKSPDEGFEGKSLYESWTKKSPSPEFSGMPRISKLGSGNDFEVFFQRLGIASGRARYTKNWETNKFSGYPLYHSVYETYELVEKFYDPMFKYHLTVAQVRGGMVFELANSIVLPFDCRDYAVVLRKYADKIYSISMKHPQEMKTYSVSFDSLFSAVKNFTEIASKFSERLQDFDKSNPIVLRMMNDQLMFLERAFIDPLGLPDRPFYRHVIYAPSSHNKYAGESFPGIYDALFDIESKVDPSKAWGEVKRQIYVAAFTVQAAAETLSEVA

[6] = Retention time of the compound by HPLC; type: physicochemical
[7] = target: T1, Glutamate carboxypeptidase 2; assay: Binding affinity to PSMA in human LNCaP cells after 45 mins in presence of 68Ga-labeled PSMA-10 by gamma counting assay; type: cell-based
Target sequence in this assay (Q04609 whole entry): as the sequence (Q04609 whole entry, looked up) above

[8] = target: T1, Glutamate carboxypeptidase 2; assay: Inhibition of PSMA in human LNCaP cells assessed as specific internalization per 10^6 cells using 177Lu-labeled compound after 45 mins by gamma counting analysis; type: cell-based; summary of the method: as §2
Target sequence in this assay (Q04609 whole entry, looked up): as above

[9] = Ratio of drug uptake in tumor to muscle in iv dosed BALB/c athymic nude mouse xenografted with human LNCaP cells treated with 68Ga-labeled compound measured after 1 hr by microPET imaging analysis; type: ADME, organism-based; conditions: in vivo; summary of the method: as §1
[10] = Drug uptake in iv dosed BALB/c athymic nude mouse kidney xenografted with human LNCaP cells treated with 68Ga-labeled compound measured after 1 hr by microPET imaging analysis; type: ADME, organism-based; conditions: in vivo; summary of the method: as §1
[11] = Drug uptake in iv dosed BALB/c athymic nude mouse muscle xenografted with human LNCaP cells treated with 68Ga-labeled compound measured after 1 hr by microPET imaging analysis; type: ADME, organism-based; conditions: in vivo; summary of the method: as §1

Compound | SUV [1] | Drug uptake [2] | PB [3] | logD [4] | specific cell surface binding (% of applied activity per 10^6 cells) [5] | Retention_time [6] | pKi [7] | specific internalization (% of added activity per 10^6 cells) [8] | Ratio [9] | SUV [10] | SUV [11]
O=C(O)CC[C@H](NC(=O)N[C@@H](CCCCNC(=O)[C@H]1CC[C@H](CNC(=O)c2ccc(CNC(=O)CN3CCN(CC(=O)O)CCN(CC(=O)O)CCN(CC(=O)O)CC3)cc2)CC1)C(=O)O)C(=O)O | 0.54 | Not Active | Not Active | -1.43 | 4.49% | 2.07 min | 7.61 | 2.7% | 3.9 | 8.1 | 0.14
O=C(O)CC[C@H](NC(=O)N[C@@H](CCCCNC(=O)[C@H](Cc1ccc2ccccc2c1)NC(=O)c1ccc(CNC(=O)CN2CCN(CC(=O)O)CCN(CC(=O)O)CCN(CC(=O)O)CC2)cc1)C(=O)O)C(=O)O | 0.52 | Active | Not Active | -2.1 | 16.8% | 2.32 min | 8.74 | 7.17% | 5.2 | 3.63 | 0.1
O=C(O)CC[C@H](NC(=O)N[C@@H](CCCCNC(=O)c1ccc(CNC(=O)c2ccc(CNC(=O)c3ccc(CNC(=O)CN4CCN(CC(=O)O)CCN(CC(=O)O)CCN(CC(=O)O)CC4)cc3)cc2)cc1)C(=O)O)C(=O)O | 0.58 | Active | Not Active | -2.06 | 21.4% | 1.95 min | 9.28 | 12.5% | 5.4 | 4.16 | 0.11
O=C(O)CC[C@H](NC(=O)N[C@@H](CCCCNC(=O)[C@H]1CC[C@H](CNC(=O)[C@H]2CC[C@H](CNC(=O)CN3CCN(CC(=O)O)CCN(CC(=O)O)CCN(CC(=O)O)CC3)CC2)CC1)C(=O)O)C(=O)O | 0.3 | Not Active | Not Active | -1.12 | 3.88% | 2.08 min | 7.68 | 1.43% | 2.3 | 4.29 | 0.13
O=C(O)CC[C@H](NC(=O)N[C@@H](CCCCNC(=O)CCCCCNC(=O)c1ccc(CNC(=O)CN2CCN(CC(=O)O)CCN(CC(=O)O)CCN(CC(=O)O)CC2)cc1)C(=O)O)C(=O)O | 0.3 | Not Active | Not Active | -1.92 | 17.7% | 1.74 min | 7.82 | 2.11% | 3.8 | 4.7 | 0.08
